Each structure is given as a SMILES string. The source made the active and inactive calls. The calls are words filed in the database; no cut-off is given here.

Data set [1] relates to Lewis lung carcinoma cell line. Put plainly: Percentage increase in life span of tumor bearing animals compared to non treated, tumor-bearing controls when treated at the optimal dose of 20 mg/kg/day ip (LL). The class given is functional, organism-based. The following applies: Mus musculus.
Data set [2] is described as follows: Lipophilicity index (Rm) (HPLC). The class given is physicochemical.
The test system of a further data set is L1210. Put plainly: Inhibition murine leukemia L1210 cell growth in culture. It counts as functional, cell-based. Particulars: Mus musculus. The method, boiled down: (§1)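 IC50 is the drug concentration, in nM, that inhibits growth of the cultured cell line by 50%.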
A short description of data set [3]: Selectivity ratio of IC50 of HCT to IC50 of L1210 cell lines. It counts as functional.
A further data set concerns HCT-8. In words: Inhibition of human colon tumor (HCT-8) cell growth in culture. The class given is functional, cell-based. The method, boiled down: as §1
The test system of data set [4] is P388. Put plainly: Percentage increase in life span of tumor bearing animals compared to non treated, tumor-bearing controls when treated at the optimal dose of 13.3 mg/kg/day ip (P388). It counts as functional. Particulars: Mus musculus, route intraperitoneal.
Data set [5] has as its system Lewis lung carcinoma cell line. Put plainly: (§2) Percentage increase in life span of tumor bearing animals compared to non treated, tumor-bearing controls when treated at the optimal dose of 30 mg/kg/day intraperitoneally. The class given is functional. Particulars: Mus musculus, ip, route intraperitoneal.
Data set [6] relates to P388. The description is as §2. The class given is functional. The following applies: Mus musculus, P388, ip; route intraperitoneal.
Data set [7] has as its system Lewis lung carcinoma cell line. In words: (§3) Percentage increase in life span of tumor bearing animals compared to non treated, tumor-bearing controls when treated at the optimal dose of 150 mg/kg/day intraperitoneally. The class given is functional. Particulars: Mus musculus, ip, route intraperitoneal.
Data set [8] relates to P388. The description is as §3. Particulars: Mus musculus, P388, ip; route intraperitoneal. The class given is functional.
A short description of data set [9]: Base strength is expressed as pKa, determined in water at 25 degrees Centigrade by spectrophotometric method. The class given is physicochemical.
Data set [10] deals with P388. Put plainly: (§4) Percentage increase in life span of tumor bearing animals compared to non treated, tumor-bearing controls when treated at the optimal dose of 100 mg/kg/day intraperitoneally. It counts as functional. The following applies: Mus musculus, P388, ip; route intraperitoneal.
The test system of data set [11] is Lewis lung carcinoma cell line. The data set is described as §4. Particulars: Mus musculus, ip, route intraperitoneal. The class given is functional.
In data set [12] the test system is Lewis lung carcinoma cell line. Put plainly: (§5) Percentage increase in life span of tumor bearing animals compared to non treated, tumor-bearing controls when treated at the optimal dose of 65 mg/kg/day intraperitoneally. The class given is functional. The following applies: Mus musculus, ip, route intraperitoneal.
In data set [13] the test system is P388. Described as §5. The class given is functional. The following applies: Mus musculus, P388, ip; route intraperitoneal.
Data set [14] deals with Nucleic Acid. Put plainly: Binding constant to poly(dG-dC)DNA by ethidium bromide displacement. The class given is nucleic-acid assay. The method, boiled down: (§6)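 Association constants derived from the drug concentration displacing 50% of bound ethidium from the polynucleotide, assuming competitive binding of drug and ethidium to DNA.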
Data set [15] has as its system Nucleic Acid. Put plainly: Binding constant to poly(dA-dT)DNA by ethidium bromide displacement. The class given is nucleic-acid assay. The method, boiled down: as §6
Data set [16] deals with P388. Put plainly: Percent increase in life span of P388 tumor bearing animals compared to non treated, tumor-bearing controls when treated at the optimal dose of 150 mg/kg/day; IA denotes inactive. It counts as functional, organism-based. The following applies: Mus musculus.
Data set [17] relates to Lewis lung carcinoma cell line. Put plainly: Percentage increase in life span of tumor bearing animals compared to non treated, tumor-bearing controls when treated at the optimal dose of 100 mg/kg/day intraperitoneally; IA denotes inactive. The class given is functional, organism-based. Particulars: Mus musculus. The method, boiled down: (§7)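 Drug was given ip in 0.1 mL 30% v/v ethanol/water. For P388, 10^6 cells were inoculated ip and dosing was on days 1, 5 and 9, with >20% significant. For Lewis lung, 10^6 cells were inoculated iv and dosing was on days 5, 9 and 13, with >40% significant. The read-out is % lifespan increase over untreated controls.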

For data set [18], the system named is P388. In words: Percentage increase in life span of tumor bearing animals compared to non treated, tumor-bearing controls when treated at the optimal dose of 225 mg/kg/day intraperitoneally; IA denotes inactive. The class given is functional, organism-based. Particulars: Mus musculus. The method, boiled down: as §7

`Cl.Cl.O=C(NCCNCCO)c1cccc2cc3ccccc3nc12`: in data set [1], the ILS result was “inactive”. The compound also had a Rm in data set [2] of -0.22. Further, the IC50 in the data set on L1210 was 240 nM; in the data set with HCT-8 it was 1800 nM. The Ratio in data set [3] is 7.5. This compound also displayed an ILS at 13.3 mg/kg/day in the data set with P388 [4] of 22%.

In turn, `Cc1cccc2cc3cccc(C(=O)NCCN(C)C)c3nc12.Cl.Cl` showed a Rm in data set [2] of -0.17. Also, the ILS at 30 mg/kg/day was determined as 120% in [5] and 87% in the data set with P388 [6]. Moreover, the IC50 is 4.3 nM in the data set on L1210 and 54 nM in the data set with HCT-8. Further, the Ratio in data set [3] came to 12.6.

With `COc1ccc2nc3c(C(=O)NCCN(C)C)cccc3cc2c1.Cl.Cl`, the Rm in data set [2] is listed as -0.22. For the same compound, the IC50 in the data set with L1210 came to 640 nM; in the data set on HCT-8, 1700 nM. The ILS at 150 mg/kg/day in data set [7] was 46%; in the data set with P388 [8], 91%. In data set [9], this compound came in with a pKa of 3.54. Also, the Ratio in [3] stood at 2.7.

Regarding `Cc1ccc2nc3c(C(=O)NCCN(C)C)cccc3cc2c1.Cl.Cl`, in [2], the Rm is listed as -0.05. Also, the half-inhibitory concentration (IC50) came to 200 nM in the data set on L1210 and 1240 nM with HCT-8. Further, in [7], the increase in lifespan (ILS) at 150 mg/kg/day amounted to 85%. The same compound gave an increase in lifespan (ILS) at 100 mg/kg/day with P388 [10] of 68%. The Ratio in data set [3] came out at 6.2.

Take `CN(C)CCCCNC(=O)c1cccc2cc3ccccc3nc12.Cl`: in data set [2], the Rm is 0.01. The IC50 was 160 nM in the data set on L1210 and 930 nM in the data set with HCT-8. The increase in lifespan (ILS) at 100 mg/kg/day in data set [11] was 100%; in the data set with P388 [10] it was 143%. Also, the Ratio in data set [3] is on record as 5.8.

Take `CN(C)CCNC(=O)c1cccc2cc3c(Cl)cccc3nc12.Cl.Cl.Cl`: the Rm in [2] worked out at 0.01. For the same compound, the IC50 with L1210 is 160 nM; in the data set with HCT-8, 790 nM. The ILS at 65 mg/kg/day in [12] came out at 63%; in the data set with P388 [13], 102%. Moreover, the Ratio in [3] is reported as 4.9.

`COc1ccc(C(=O)NCCN(C)C)c2nc3ccccc3cc12.Cl.Cl`: the Rm in data set [2] is -0.13. The compound further gave an ILS at 30 mg/kg/day in the data set on P388 [6] of 205%. For the same compound, the IC50 was 8.8 nM with L1210 and 115 nM in the data set on HCT-8. This compound also came in with a pKa in data set [9] of 3.81. Further, the Ratio in [3] was determined as 13.1.

For the compound `COc1cccc2nc3c(C(=O)NCCN(C)C)cccc3cc12.Cl`, the Rm in [2] is reported as -0.12. In addition, the IC50 in the data set with L1210 is 58 nM; in the data set on HCT-8, 520 nM. In [9], the pKa was found to be 3.82. Besides, the ILS at 100 mg/kg/day in data set [11] came out at 66%; with P388 [10], 128%. Moreover, in data set [3], the Ratio is given as 9.

Take `CN(C)CCNC(=O)c1cccc2nc3ccccc3cc12.Cl.Cl`: the Rm in data set [2] was -0.56. The Log K in the data set on Nucleic Acid [14] worked out at 7.7; in the data set with Nucleic Acid [15], 6.87. This compound also had an IC50 with L1210 of 17900 nM. The same compound registered a pKa in data set [9] of 4.24. Besides, the ILS result in the data set with P388 [16] is “inactive”.

`CN(C)CCNC(=O)c1cccc2cc3cc(Cl)ccc3nc12.Cl.Cl` registered a Rm in data set [2] of -0.03. Further, the IC50 worked out at 250 nM with L1210 and 610 nM in the data set with HCT-8. Besides, the ILS at 100 mg/kg/day in data set [11] came out at 94%; with P388 [10], 106%. Moreover, the Ratio in [3] was found to be 2.4.

`Cc1ccc2cc3ccccc3nc2c1C(=O)NCCN(C)C.Cl.Cl`: in data set [2], the Rm is recorded as -0.21. In addition, the ILS result (in [17]; in the data set on P388 [18]) was “inactive” throughout. Further, the IC50 in the data set with L1210 was determined as 12700 nM.

For `COc1ccc2cc3cccc(C(=O)NCCN(C)C)c3nc2c1.Cl.Cl`, in data set [2], the Rm is recorded as -0.47. Besides, the values for the IC50 in the data set with L1210 and with HCT-8 were 210 nM and 470 nM, respectively. The compound further returned a pKa in [9] of 4.59. The same compound came in with an ILS at 100 mg/kg/day in data set [11] of 85%. Besides, the Ratio in data set [3] stood at 2.2.

In data set [2], `CN(C)CCNC(=O)c1cccc2cc3ccc(Cl)cc3nc12.Cl` registered a Rm of -0.06. In addition, the IC50 came to 6.4 nM with L1210 and 350 nM in the data set on HCT-8. The compound also had an increase in life span (ILS) at 65 mg/kg/day in data set [12] of 91%. Further, in [3], the Ratio was 54.

(Values after ChEMBL document CHEMBL1123878, “Potential antitumor agents. 50. In vivo solid-tumor activity of derivatives of N-[2-(dimethylamino)ethyl]acridine-4-carboxamide” (J Med Chem, 1987).)
